ChEMBL document CHEMBL1275392, “Assessment of chemoselective neoglycosylation methods using chlorambucil as a model” (2010)

What was measured:
[1] = tested on: NCI-H460; assay: Growth inhibition of human NCI-H460 cells after 7 days by celltiter-glo assay; assay type: functional; settings: NCI-H460, 168 h
[2] = tested on: SK-OV-3; assay: Growth inhibition of human SKOV3 cells after 7 days by celltiter-glo assay; assay type: functional; settings: SK-OV-3, 168 h
[3] = tested on: A549; assay: Growth inhibition of human A549 cells expressing p53 after 7 days by celltiter-glo assay; assay type: functional; settings: A549, 168 h
[4] = tested on: SF-268; assay: Growth inhibition of human SF268 cells after 7 days by celltiter-glo assay; assay type: functional; settings: SF-268, 168 h
[5] = Growth inhibition of human p53 deficient Hep3B cells after 7 days by celltiter-glo assay; assay type: functional, Hep 3B2; settings: 168 h
Outline: (§1)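 Cells seeded at 500 per well in 384-well plates. Compounds came from 30 mM DMSO stocks, serially diluted and tested in quadruplicate. Incubation was 7 d at 37 °C under 5% CO2. Calcein AM (10 μM) and EthD-1 were added, followed by a fluorescence read. CellTiter-Glo lysis was then done for 10 min at room temperature, with a luminescence read. GI50 came from curve fitting.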

[6] = tested on: MCF7; assay: Growth inhibition of human MCF7 cells after 7 days by celltiter-glo assay; assay type: functional; settings: MCF7, 168 h
[7] = Growth inhibition of human p53 deficient H1299 cells after 7 days by celltiter-glo assay; assay type: functional; settings: NCI-H1299, 168 h; outline: as §1
[8] = tested on: DU-145; assay: Growth inhibition of human DU145 cells after 7 days by celltiter-glo assay; assay type: functional; settings: DU-145, 168 h
[9] = tested on: HT-29; assay: Growth inhibition of human HT-29 cells after 7 days by celltiter-glo assay; assay type: functional; settings: HT-29, 168 h
[10] = tested on: HCT-15; assay: Growth inhibition of human HCT15 cells after 7 days by celltiter-glo assay; assay type: functional; settings: HCT-15, 168 h
[11] = tested on: SF-268; assay: Ratio of compound GI50 to chlorambucil GI50 for human SF268 cells; assay type: functional

SMILES | GI50 [1] | GI50 [2] | GI50 [3] | GI50 [4] | GI50 [5] | GI50 [6] | GI50 [7] | GI50 [8] | GI50 [9] | GI50 [10] | RatioGI50 [11]
CON(CCCc1ccc(N(CCCl)CCCl)cc1)[C@H]1O[C@H](COCc2ccccc2)[C@@H](OCc2ccccc2)[C@@H]1OCc1ccccc1 | > 100 µM | > 100 µM | > 100 µM | 80 µM | > 100 µM | 82 µM | > 100 µM | > 100 µM | 47 µM | 64 µM | 
CON(CCCc1ccc(N(CCCl)CCCl)cc1)C1O[C@@H](C)[C@@H](OCc2ccccc2)[C@@H](OCc2ccccc2)[C@@H]1OCc1ccccc1 (stereo partly specified) | 15.8 µM | 7.2 µM | 6.4 µM | 5.7 µM | 9.5 µM | 4 µM | 3.3 µM | 10 µM | 7.5 µM | 4.6 µM | 
CON(CCCc1ccc(N(CCCl)CCCl)cc1)C1O[C@H](CO)[C@@H](O[C@@H]2O[C@H](CO)[C@H](O)[C@H](O)[C@H]2O)[C@H](O)[C@@H]1O (stereo partly specified) | 57.7 µM | 35 µM | 56 µM | 19.1 µM | 38 µM | 26 µM | 24 µM | 43 µM | 34 µM | 31 µM | 
CON(CCCc1ccc(N(CCCl)CCCl)cc1)[C@@H]1O[C@H](CO[C@@H]2O[C@H](CO)[C@H](O)[C@H](O)[C@H]2O)[C@@H](O)[C@H](O)[C@H]1O | 45.5 µM | 27 µM | 40 µM | 16.3 µM | 29 µM | 21 µM | 17.8 µM | 36 µM | 27.4 µM | 20 µM | 
CON(CCCc1ccc(N(CCCl)CCCl)cc1)[C@@H]1O[C@H](COCc2ccccc2)[C@@H](OCc2ccccc2)[C@H]1OCc1ccccc1 | > 100 µM | > 100 µM | > 100 µM | > 100 µM | > 100 µM | > 100 µM | 82 µM | > 100 µM | > 100 µM | > 100 µM | 
CON(CCCc1ccc(N(CCCl)CCCl)cc1)[C@H]1O[C@@H](CO)[C@H](O)[C@@H](O)[C@@H]1O | 14.3 µM | 4.5 µM | 6.8 µM | 2.2 µM | 5 µM | 1.8 µM | 1.6 µM | 7 µM | 4.6 µM | 2.8 µM | 
C[C@H]1OC(N(O)CCCc2ccc(N(CCCl)CCCl)cc2)[C@H](O)[C@@H](O)[C@H]1O (stereo partly specified) | 4.9 µM | 4.7 µM | 6.4 µM | 1.4 µM | 3.6 µM | 2.7 µM | 2.6 µM | 5.7 µM | 4.6 µM | 3.8 µM | 
O=C1O[C@@H]2[C@@H](O)[C@H](N(O)CCCc3ccc(N(CCCl)CCCl)cc3)O[C@@H]2[C@@H]1O | 13.1 µM | 10.1 µM | 10.4 µM | 3.1 µM | 7.2 µM | 4.1 µM | 3.8 µM | 14.8 µM | 9.9 µM | 8.5 µM | 
C[C@H]1O[C@@H](NNC(=O)CCCc2ccc(N(CCCl)CCCl)cc2)[C@H](O)[C@@H](O)[C@H]1O | 51 µM | 22 µM | 28 µM | 5.8 µM | 11 µM | 6.3 µM | 8.7 µM | 24 µM | 16.7 µM | > 100 µM | 
C=CCOC(=O)NC[C@H]1O[C@@H](N(CCCc2ccc(N(CCCl)CCCl)cc2)OC)[C@H](O)[C@@H](O)[C@@H]1O | 11 µM | 2.9 µM | 4.5 µM | 3.1 µM | 4.6 µM | 7.4 µM | 2.1 µM | 6.2 µM | 2.8 µM | 2.1 µM | 
O=C(CCCc1ccc(N(CCCl)CCCl)cc1)NN[C@@H]1O[C@H]2[C@H](OC(=O)[C@H]2O)[C@H]1O | 43 µM | 37 µM | 31 µM | 8.9 µM | 17.7 µM | 9.9 µM | 12.9 µM | 23 µM | 30 µM | > 100 µM | 
O=C(CCCc1ccc(N(CCCl)CCCl)cc1)N/N=C/[C@@H](O)[C@H](O)CO | 10.8 µM | 6.2 µM | 7.5 µM | 2.6 µM | 4.1 µM | 4.2 µM | 2.6 µM | 9.5 µM | 4.8 µM | 7.3 µM | 
CON(CCCc1ccc(N(CCCl)CCCl)cc1)[C@@H]1O[C@H](C)[C@@H](O)[C@H](O)[C@H]1O | 8.5 µM | 2.9 µM | 4.6 µM | 2.9 µM | 4.4 µM | 5.8 µM | 1.8 µM | 4.9 µM | 2.2 µM | 1.1 µM | 
CON(CCCc1ccc(N(CCCl)CCCl)cc1)[C@@H]1O[C@H](C(=O)O)[C@@H](O)[C@H](O)[C@H]1O | 9.1 µM | 3.1 µM | 5.5 µM | 1.6 µM | 4.9 µM | 6 µM | 0.99 µM | 3.9 µM | 3.2 µM | 1.03 µM | 
O=C(CCCc1ccc(N(CCCl)CCCl)cc1)NN[C@@H]1OC[C@@H](O)[C@H](O)[C@H]1O | 26 µM | 12 µM | 14.8 µM | 2.5 µM | 5.5 µM | 4.5 µM | 3.9 µM | 19 µM | 7.2 µM | > 100 µM | 
CON(CCCc1ccc(N(CCCl)CCCl)cc1)[C@@H]1O[C@H]2[C@H](OC(=O)[C@H]2O)[C@H]1O | 3.8 µM | 5.2 µM | 3.7 µM | 0.46 µM | 1.3 µM | 1.1 µM | 0.4 µM | 1.9 µM | 3.6 µM | 0.99 µM | 12
CON(CCCc1ccc(N(CCCl)CCCl)cc1)C1O[C@H](CO)[C@@H](O)[C@H](O)[C@@H]1NC(C)=O (stereo partly specified) | 33.3 µM | 10.1 µM | 21 µM | 3.4 µM | 9.8 µM | 9 µM | 2.7 µM | 16 µM | 8.7 µM | 22 µM | 
CON(CCCc1ccc(N(CCCl)CCCl)cc1)[C@@H]1O[C@H](CO)[C@@H](O)[C@H](O[C@H](C)C(=O)O)[C@H]1NC(C)=O | 13.1 µM | 7 µM | 8.6 µM | 4.1 µM | 8 µM | 4.5 µM | 2.4 µM | 8.9 µM | 6.3 µM | 3.1 µM | 
CO[C@@H]1[C@@H](OC(N)=O)[C@@H](O)C(N(CCCc2ccc(N(CCCl)CCCl)cc2)OC)OC1(C)C (stereo partly specified) | 9.7 µM | 5.4 µM | 5.8 µM | 5.1 µM | 6 µM | 4.8 µM | 1.3 µM | 6.7 µM | 6 µM | 1.7 µM | 
CON(CCCc1ccc(N(CCCl)CCCl)cc1)C1O[C@H](C)[C@H](O)[C@H](O)[C@H]1O (stereo partly specified) | 5.9 µM | 1.7 µM | 9.6 µM | 1.7 µM | 2.6 µM | 3 µM | 3.5 µM | 4.1 µM | 6.7 µM | 0.82 µM | 
CON(CCCc1ccc(N(CCCl)CCCl)cc1)C1O[C@@H](CO)[C@@H](O)[C@@H](O)[C@@H]1O (stereo partly specified) | 10.4 µM | 4.1 µM | 4.8 µM | 2 µM | 3.8 µM | 1.3 µM | 1.4 µM | 5.5 µM | 3.7 µM | 2.3 µM | 
CON(CCCc1ccc(N(CCCl)CCCl)cc1)C1O[C@H](C(=O)O)[C@H](O)[C@H](O)[C@H]1O (stereo partly specified) | 34 µM | 12.8 µM | 17.1 µM | 8.9 µM | 14.7 µM | 4.5 µM | 4.9 µM | 16.3 µM | 14.9 µM | 8.1 µM | 
CON(CCCc1ccc(N(CCCl)CCCl)cc1)C1O[C@H](C(=O)O)[C@H](O)[C@H](O)[C@H]1NC(C)=O (stereo partly specified) | 42 µM | 11 µM | 22 µM | 4.2 µM | 11.8 µM | 4.4 µM | 3.8 µM | 16.7 µM | 12 µM | 19.1 µM | 
O=C(O)CCCc1ccc(N(CCCl)CCCl)cc1 [CHLORAMBUCIL] | 11 µM | 5.5 µM | 6.1 µM | 5.4 µM | 5.1 µM | 8.2 µM | 4.9 µM | 9.4 µM | 5 µM | 8.1 µM | 
